Measured values published in publication PMC2199177 (The Journal of Experimental Medicine, 1997).

Key:
T1 CTL = assay: 51Cr-release assay; type: cell-based; conditions: without Fab'
How it was run: (§1)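 51Cr-labeled P815 targets (2 × 10^3/well) in DMEM with FCS (5%) and Hepes (10 mM) plus 10-fold peptide dilutions, 10−6–10−13 M. Cloned CTL (6 × 10^3/well) added, 4 h at 37°C, then supernatant 51Cr counted. Specific lysis was derived from spontaneous and total release. Relative activity is the wt half-maximal-lysis concentration divided by the variant's, normalized by relative Kd competitor activity. Triplicates, at least two experiments.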

S14 CTL [1] = conditions: ref [4]; cited from earlier work
S17 CTL [2] = assay: 51Cr-release assay; type: cell-based; conditions: without Fab'
How it was run: as §1

S14 CTL [3] = assay: 51Cr-release assay; type: cell-based; conditions: without Fab'
How it was run: as §1

S17 CTL [4] = assay: Interferon γ assay; type: cell-based
How it was run: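 CTL were incubated with peptide-sensitized P815 targets as in the cytotoxicity assay, with peptide derivatives at 10−6–10−11 M, some runs with SF1-1.1.1 Fab′ (anti-Kd α3) to block CD8 participation. After 24 h, supernatant IFN-γ was measured by ELISA and values were normalized to the wt ligand. Triplicates, at least two experiments.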

| Substance | functional phenotype (antigen recognition versus TCR-ligand binding) (S17 CTL [2]) | effect of blocking of CD8 (SF1-1.1.1 Fab') on IFN-γ production (S17 CTL [4]) | further results |
| --- | --- | --- | --- |
| IASA-YIASAEK(ABA)I [P255A] |  |  | functional phenotype (antigen recognition versus TCR-ligand binding) (T1 CTL): strong agonists |
| IASA-YILSAEK(ABA)I [P255L] |  |  | functional phenotype (S14 CTL [1]): antagonist |
| IASA-YIPAAEK(ABA)I [S256A] | strong agonists |  |  |
| IASA-YIPSAAK(ABA)I [E258A] |  |  | functional phenotype (antigen recognition versus TCR-ligand binding) (S14 CTL [3]): weak agonists |
| IASA-YIPSAEK(ABA)I [WT] |  | substantially increased |  |
| IASA-YISSAEK(ABA)I [P255S] | weak agonists | substantially increased |  |
